Test results as given in ChEMBL document CHEMBL1124284, “Design of novel inhibitors of aminopeptidases. Synthesis of peptide-derived diamino thiols and sulfur replacement analogues of bestatin” (J Med Chem, 1988).

Test: Inhibition of partially purified soluble aminopeptidase from rat brain
Details: read-out: I50
In short: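 Enzyme from whole fresh Sprague-Dawley rat brain: homogenized in ice-cold 50 mM Tris-HCl pH 7.4 with 1 mM DTT and 0.01 mM ZnCl2, soluble supernatant taken after 80000g spin, 40–70% ammonium sulfate cut, dialyzed. About 30 μg protein started the reaction with leucine p-nitroanilide (final 100 μM), up to 1 h at 37 °C or room temperature. Released p-nitroaniline read at 550 nm.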

Work on `CC(C)C[C@@H](NC(=O)[C@H](Cc1ccccc1)NCC(S)[C@@H](N)CC(C)C)C(=O)O` (stereo partly drawn) yielded an IC50 of 4 nM.
With `CC(C)C[C@@H](NC(=O)[C@H](Cc1ccccc1)NCC(S)[C@@H](N)Cc1ccccc1)C(=O)O` (stereo partly drawn) the IC50 was 1 nM.
Work on `CC(C)C[C@@H](NC(=O)[C@H](Cc1ccccc1)NCC(O)[C@@H](N)Cc1ccccc1)C(=O)O` (stereo partly drawn) yielded an IC50 of 580 nM.
`CC(C)C[C@H](NCC(S)[C@@H](N)CC(C)C)C(N)=O` (stereo partly drawn) showed an IC50 of 34 nM.
`N[C@H](CS)Cc1ccccc1` gave an IC50 of 39 nM.
For `CC(C)C[C@@H](NC(=O)[C@H](Cc1ccccc1)NCCS)C(=O)O`, the IC50 was 240000 nM.
`CC(C)C[C@H](N)CS` gave an IC50 of 10 nM.
With `CC(C)C[C@H](NCC(S)[C@@H](N)Cc1ccccc1)C(N)=O` (stereo partly drawn) the IC50 was 33 nM.
`CC(C)C[C@H](NC(=O)C(S)[C@@H](N)Cc1ccccc1)C(=O)O` (stereo partly drawn) gave an IC50 of 1600 nM.
Compound `N[C@@H](CS)Cc1ccccc1` has an IC50 of 6900 nM.
For `CC(C)CCNCC(S)[C@@H](N)Cc1ccccc1` (stereo in doubt; 53), the IC50 was 300 nM.
In the case of `CC(C)CCNCC(S)[C@@H](N)Cc1ccccc1` (stereo in doubt; 54), the IC50 is reported as 20 nM.
For `CC(C)CCNCC(S)[C@@H](N)CC(C)C` (stereo in doubt; 55), the IC50 was 81 nM.
For `CC(C)CCNCC(S)[C@@H](N)CC(C)C` (stereo in doubt; 56), the IC50 was 29 nM.
`CC(C)CCNCC(S)[C@H](N)Cc1ccccc1` (stereo in doubt; 57) showed an IC50 of 3100 nM.
With `CC(C)CCNCC(S)[C@H](N)Cc1ccccc1` (stereo in doubt; 58) the IC50 was 600 nM.
`CC(C)CCNCC(S)[C@H](N)CC(C)C` (stereo in doubt; 59) gave an IC50 of 7500 nM.
With `CC(C)CCNCC(S)[C@H](N)CC(C)C` (stereo in doubt; 60) the IC50 was 2500 nM.
For `CC(C)C[C@H](NCC(S)[C@@H](N)Cc1ccccc1)C(=O)O` (stereo in doubt; 70), the IC50 was 4400 nM.
Work on `CC(C)C[C@H](NCC(S)[C@@H](N)Cc1ccccc1)C(=O)O` (stereo in doubt; 71) yielded an IC50 of 220 nM.
`CC(C)C[C@H](NC(=O)C(S)[C@H](N)Cc1ccccc1)C(=O)O` (stereo in doubt; 78) gave an IC50 of 10000 nM.
Compound `CC(C)C[C@H](NC(=O)C(S)[C@H](N)Cc1ccccc1)C(=O)O` (stereo in doubt; 79) has an IC50 of 220 nM.
With `CC(C)C[C@H](NC(=O)[C@@H](O)[C@H](N)Cc1ccccc1)C(=O)O` [UBENIMEX] the IC50 was 170 nM.
